Published values pooled from the literature.
Each line is one published result; the experiments were not run side by side.
Target: Serine/threonine-protein kinase BRSK2 (BRSK2, Homo sapiens, UniProt Q8IWQ3)
Residues used in one study (Q8IWQ3 1-736): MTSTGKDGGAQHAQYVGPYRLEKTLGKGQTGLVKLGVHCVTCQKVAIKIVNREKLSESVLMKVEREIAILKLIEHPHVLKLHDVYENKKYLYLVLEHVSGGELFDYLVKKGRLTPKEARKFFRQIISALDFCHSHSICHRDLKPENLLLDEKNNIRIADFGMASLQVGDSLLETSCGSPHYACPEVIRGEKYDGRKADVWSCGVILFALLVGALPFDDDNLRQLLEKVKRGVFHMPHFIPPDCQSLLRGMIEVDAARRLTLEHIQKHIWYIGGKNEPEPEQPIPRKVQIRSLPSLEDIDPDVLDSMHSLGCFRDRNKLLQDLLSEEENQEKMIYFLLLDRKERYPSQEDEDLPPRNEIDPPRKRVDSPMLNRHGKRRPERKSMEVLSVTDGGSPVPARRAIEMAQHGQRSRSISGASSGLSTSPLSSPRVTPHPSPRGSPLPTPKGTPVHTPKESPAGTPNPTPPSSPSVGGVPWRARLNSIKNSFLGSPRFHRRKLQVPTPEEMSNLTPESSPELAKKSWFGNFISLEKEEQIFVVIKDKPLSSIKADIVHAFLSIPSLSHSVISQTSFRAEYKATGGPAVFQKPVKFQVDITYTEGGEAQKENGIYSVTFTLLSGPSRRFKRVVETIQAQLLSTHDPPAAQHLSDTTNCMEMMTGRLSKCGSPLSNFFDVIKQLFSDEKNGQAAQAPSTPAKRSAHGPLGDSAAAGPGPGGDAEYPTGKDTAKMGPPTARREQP

Compound	test	conditions	remaining binding
FC(F)(F)Oc1cccc(-c2cnc3ccc(-c4ccncc4)nn23)c1	cell-free assay, competition with immobilised ligand	5 µM	80%
Nc1ncc2c(n1)-c1c([nH]c3ccc(C#CC4CC4)cc13)CCCC2	binding, competition with immobilised ligand	1 µM	93%
O=C(NS(=O)(=O)c1ccc(NCC2CCOCC2)c([N+](=O)[O-])c1)c1ccc(N2CCN(Cc3ccc(C(F)(F)F)cc3-c3ccc(Cl)cc3)CC2)cc1Oc1cnc2[nH]ccc2c1	cell-free assay, competition with immobilised ligand	1 µM	87%
O=C(c1ccc(Nc2ncc(Cl)c(-c3cc4ccccc4s3)n2)cc1)N1CCC(N2CCCC2)CC1	binding, competition with immobilised ligand	1 µM	53%
COc1ccnn2ncc(-c3ccnc(N(C)C)n3)c12	binding	1 µM	76%
O=C(c1ccc(Nc2ncc(Cl)c(-c3ccc(Cl)s3)n2)cc1)N1CCC(N2CCCC2)CC1	binding, competition with immobilised ligand	1 µM	58%
COc1cnc(Nc2cccc(S(N)(=O)=O)c2)nc1N1CCN(c2ccccc2)CC1	binding, competition with immobilised ligand	1 µM	100%
COc1cc(-c2cn(C3CCc4ccccc4N(CC(F)(F)F)C3=O)nn2)ccc1-n1ccc(C)n1 (stereo not drawn)	cell-free assay, competition with immobilised ligand	1 µM	97%
O=C(NCCCN1CCOCC1)c1ccc(Nc2nccc(-c3cc4ccccc4s3)n2)cc1	binding, competition with immobilised ligand	1 µM	77%
O=C(Nc1cccnn1)N1CC(C/C=C/c2cncc(Oc3ccc(C(F)(F)F)cn3)n2)C1	cell-free assay, competition with immobilised ligand	1 µM	100%
CC1CCCN1c1nccc(-c2cnn3ncccc23)n1 (stereo not drawn)	binding	1 µM	100%
O=C(Nc1c[nH]nc1C(=O)NC1CCNCC1)c1cc(F)cc(F)c1	binding, competition with immobilised ligand	1 µM	100%
c1cnn2ncc(-c3ccnc(N4CCC45COC5)n3)c2c1	binding	1 µM	84%
CN(C)c1ncnc(-c2ccc3nc(Nc4cc(CN5CCN(C(=O)CC(F)(F)F)CC5)ccn4)[nH]c3c2)c1Cl	cell-free assay, competition with immobilised ligand	1 µM	100%
CN(C)c1nccc(-c2cnn3ncccc23)n1	binding	1 µM	84%
CNC(=O)[C@@H]1CC[C@@H](n2c(-c3ccc4cnccc4c3)nc3ccc(C(=O)NCc4cccc(C(N)=O)c4)cc32)C1	binding, competition with immobilised ligand	1 µM	93%
O=C(Nc1cnc(Oc2ccc(F)cc2)nc1)N1CCc2ncccc2[C@@H]1c1ccc(F)cc1	cell-free assay, competition with immobilised ligand	1 µM	89%
N[C@H]1CCN(c2nccc(-c3cnn4ncccc34)n2)C1	binding	1 µM	100%
C=CC(=O)N1CCC(C(=O)NCC(=O)N2CCN(c3nc(-c4cnc(N)nc4C(F)F)nc(N4CCOCC4)n3)CC2)CC1	binding, competition with immobilised ligand	1 µM	100%
NS(=O)(=O)c1cc(NC(=O)Cc2ccccc2)ccc1Oc1cccc(Cl)c1	cell-free assay, competition with immobilised ligand	1 µM	91%
C[C@@H]1CCN(c2nccc(-c3cnn4ncccc34)n2)C1	binding	1 µM	91%
